# Source: ChEMBL document CHEMBL1629439, “High-throughput identification of antibacterials against methicillin-resistant Staphylococcus aureus (MRSA) and the transglycosylase” (Bioorg Med Chem, 2010)
# How the values were obtained:
# Staphylococcus aureus [1] = assay: Antimicrobial activity against oxacillin- and methicillin-resistant Staphylococcus aureus isolate Sa-OXA-R2 after 18 to 24 hrs by alamar blue assay; format: functional
# Method in brief: (§1)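 Broth microdilution per NCCLS standard, Mueller-Hinton broth, 8-point twofold dilutions; exponentially growing cells at 5 10^5 cells/ml with compound, 18–24 h at 37 C; 20% Alamar blue added, fluorescence read; MIC90 taken as lowest concentration preventing at least 90% growth.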
# Bacillus subtilis = assay: Antimicrobial activity against Bacillus subtilis ATCC 23857 after 18 to 24 hrs by alamar blue assay; format: functional
# Method in brief: (§2)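 Broth microdilution per NCCLS in Mueller-Hinton broth, 8-point twofold dilutions, 384-well format. Exponential-phase cells at 5 × 10^5 cells/ml incubated with compound 18–24 h at 37 °C, then 20% Alamar blue added and fluorescence read. MIC90 taken as the lowest concentration preventing at least 90% bacterial growth.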
# Escherichia coli = assay: Antimicrobial activity against Escherichia coli ATCC […] after 18 to 24 hrs by alamar blue assay; format: functional; conditions: Escherichia coli; read-out: MIC; method in brief: as §2
# Pseudomonas aeruginosa = assay: Antimicrobial activity against Pseudomonas aeruginosa ATCC 25619 after 18 to 24 hrs by alamar blue assay; format: functional; conditions: Pseudomonas aeruginosa, ATCC 25619; read-out: MIC; method in brief: as §2
# Acinetobacter baumannii = assay: Antimicrobial activity against Acinetobacter baumannii ATCC 49139 after 18 to 24 hrs by alamar blue assay; format: functional; conditions: Acinetobacter baumannii, ATCC 49139; read-out: MIC; method in brief: as §2
# [2] = tested on: Stenotrophomonas maltophilia; assay: Antimicrobial activity against Stenotrophomonas maltophilia ATCC 13637 after 18 to 24 hrs by alamar blue assay; format: functional; conditions: Stenotrophomonas maltophilia, ATCC 13637; read-out: MIC; method in brief: as §2
# Serratia marcescens = assay: Antimicrobial activity against Serratia marcescens ATCC 14756 after 18 to 24 hrs by alamar blue assay; format: functional; conditions: Serratia marcescens, ATCC 14756; read-out: MIC; method in brief: as §2
# [3] = tested on: Mycolicibacterium smegmatis; assay: Antimicrobial activity against Mycobacterium smegmatis BCRC 11565 after 18 to 24 hrs by alamar blue assay; format: functional; conditions: Mycolicibacterium smegmatis, BCRC 11565; read-out: MIC; method in brief: as §2
# [4] = Inhibition of transglycosylase assessed as inhibition of NBD- labelled lipid II polymerization
# Method in brief: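 100 µM NBD-labelled lipid II incubated 30 min with full-length PBP (EC, SA or Mtb) and 10 ng/µl N-acetylmuramidase in 50 mM Tris-HCl pH 8.0, 10 mM MgCl2, 0.1% Triton X-100, 10% DMSO, 15% MeOH. Supernatant run on anion-exchange HPLC with 20 mM–0.5 M ammonium acetate gradient. Inhibition calculated from substrate peak-area percentage. IC50 determined. S. aureus strains share one SA enzyme.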
# Staphylococcus aureus [5] = assay: Antimicrobial activity against methicillin-resistant Staphylococcus aureus isolate NTUH4722 after 18 to 24 hrs by alamar blue assay; format: functional; method in brief: as §1
# Staphylococcus aureus [6] = assay: Antimicrobial activity against methicillin-resistant Staphylococcus aureus ATCC 33592 after 18 to 24 hrs by alamar blue assay; format: functional; conditions: Staphylococcus aureus, ATCC 33592; read-out: MIC; method in brief: as §1
# Staphylococcus aureus [7] = assay: Antimicrobial activity against Staphylococcus aureus ATCC 29213 after 18 to 24 hrs by alamar blue assay
SMILES,MIC (Staphylococcus aureus [1]) [µg/mL],MIC (Bacillus subtilis) [µg/mL],MIC (Escherichia coli) [µg/mL],MIC (Pseudomonas aeruginosa) [µg/mL],MIC (Acinetobacter baumannii) [µg/mL],MIC [2] [µg/mL],MIC (Serratia marcescens) [µg/mL],MIC [3] [µg/mL],IC90 [4] [µM],MIC (Staphylococcus aureus [5]) [µg/mL],MIC (Staphylococcus aureus [6]) [µg/mL],MIC (Staphylococcus aureus [7]) [µg/mL]
Cc1ccc(C(C)C)c(Oc2ccc(Cl)cc2NC(=O)c2cc(Cl)cc(Cl)c2O)c1,≤ 0.03,< 0.03,8,16,16,16,16,0.5,50,≤ 0.03,0.25,1
O=C(c1ccc(Cl)cc1)c1ccc(NC(=O)c2cc(Br)cc(Br)c2O)cc1Cl,≤ 0.03,< 0.03,8,16,16,16,16,0.5,100,≤ 0.03,4,≤ 2
O=C(Nc1ccc(Oc2ccc(Cl)c3cccnc23)c(Cl)c1)c1cc(Br)cc(Br)c1O,≤ 0.03,< 0.03,8,16,16,16,16,0.5,100,≤ 0.03,32,16
Cc1ccc(C(C)C)cc1Oc1ccc(Cl)cc1NC(=O)c1cc(Cl)ccc1O,≤ 0.03,< 0.03,8,16,16,16,16,0.5,100,≤ 0.03,0.5,0.5
O=C(Nc1cc(Cl)ccc1Oc1cccc2c(Br)cccc12)c1cc(Cl)cc(Br)c1O,≤ 0.03,< 0.03,8,16,16,16,16,0.5,100,≤ 0.03,≤ 2,4
O=C(Nc1ccc(NS(=O)(=O)c2ccc(Cl)cc2)cc1Cl)c1cc(Cl)ccc1O,≤ 0.03,< 0.03,8,16,16,16,16,0.5,> 100,≤ 0.03,32,16
O=C(Nc1ccc(Oc2ccc3ccccc3c2Cl)c(Cl)c1)c1cc(I)cc(I)c1O,≤ 0.03,< 0.03,8,16,16,16,16,0.5,> 100,≤ 0.03,8,8
O=C(Nc1ccc(Oc2ccc3ccccc3c2Cl)c(Cl)c1)c1cc(Cl)cc(Br)c1O,≤ 0.03,< 0.03,8,16,16,16,16,0.5,100,≤ 0.03,≤ 2,≤ 2
O=C(c1ccccc1)c1cc(NC(=O)c2cc(Br)cc(Br)c2O)ccc1Cl,1,< 0.03,8,16,16,16,16,0.5,100,2,1,1
Cc1ccc(C(=O)c2cc(Cl)cc(NC(=O)c3cc(Br)cc(Br)c3O)c2Cl)cc1,> 4,< 0.03,8,16,16,16,16,0.5,100,> 4,> 4,> 4
O=C(Nc1cc(Cl)ccc1Oc1ccc(Cl)c2ccccc12)c1cc(I)cc(I)c1O,≤ 0.03,< 0.03,8,16,16,16,16,0.5,50,≤ 0.03,≤ 2,4
